Laboratory results: ChEMBL document CHEMBL4118145, “Structure-activity relationship investigation of Phe-Arg mimetic region of human glutaminyl cyclase inhibitors” (Bioorg Med Chem, 2018)

How the values were obtained:
[1] = tested on: Mus musculus; assay: In vivo inhibition of glutaminyl cyclase in ICR mouse brain extract assessed as decrease in levels of human pyroglutamyl-beta-amyloid (1 to 40) containing N-terminal pyroglutamte at position 3 at 25 mg/kg, icv measured next day by sandwich ELISA relative to control; assay type: functional; conditions: central
In short: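 Male ICR mice (25 g, n = 4) received icv injection of human Aβ3-40 (5 μL of 1 μg/μL in PBS, 5 µg) into deep cortical/hippocampal tissue via stereotaxic frame, then compound at 25 mg/kg icv. Brain extracts taken next day; Aβ N3pE-40 quantified by sandwich ELISA, expressed as % inhibition versus vehicle control.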

[2] = biological target: hERG (KCNH2) (Homo sapiens, UniProt Q12809); assay: Inhibition of human ERG at 10 uM relative to control
In short: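 hERG channel blocking tested at 10 μM, reported as % inhibition.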

[3] = tested on: HT-22; assay: Cytotoxicity against mouse HT22 cells assessed as decrease in cell viability at 10 uM by MTT assay relative to control; assay type: cell-based; conditions: ht-22, 10 µM
In short: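 HT-22 immortalized hippocampal neuronal cells incubated with compound at 10 μM; viability read by MTT assay and expressed as % of control.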

hERG (KCNH2), sequence (Q12809 whole entry): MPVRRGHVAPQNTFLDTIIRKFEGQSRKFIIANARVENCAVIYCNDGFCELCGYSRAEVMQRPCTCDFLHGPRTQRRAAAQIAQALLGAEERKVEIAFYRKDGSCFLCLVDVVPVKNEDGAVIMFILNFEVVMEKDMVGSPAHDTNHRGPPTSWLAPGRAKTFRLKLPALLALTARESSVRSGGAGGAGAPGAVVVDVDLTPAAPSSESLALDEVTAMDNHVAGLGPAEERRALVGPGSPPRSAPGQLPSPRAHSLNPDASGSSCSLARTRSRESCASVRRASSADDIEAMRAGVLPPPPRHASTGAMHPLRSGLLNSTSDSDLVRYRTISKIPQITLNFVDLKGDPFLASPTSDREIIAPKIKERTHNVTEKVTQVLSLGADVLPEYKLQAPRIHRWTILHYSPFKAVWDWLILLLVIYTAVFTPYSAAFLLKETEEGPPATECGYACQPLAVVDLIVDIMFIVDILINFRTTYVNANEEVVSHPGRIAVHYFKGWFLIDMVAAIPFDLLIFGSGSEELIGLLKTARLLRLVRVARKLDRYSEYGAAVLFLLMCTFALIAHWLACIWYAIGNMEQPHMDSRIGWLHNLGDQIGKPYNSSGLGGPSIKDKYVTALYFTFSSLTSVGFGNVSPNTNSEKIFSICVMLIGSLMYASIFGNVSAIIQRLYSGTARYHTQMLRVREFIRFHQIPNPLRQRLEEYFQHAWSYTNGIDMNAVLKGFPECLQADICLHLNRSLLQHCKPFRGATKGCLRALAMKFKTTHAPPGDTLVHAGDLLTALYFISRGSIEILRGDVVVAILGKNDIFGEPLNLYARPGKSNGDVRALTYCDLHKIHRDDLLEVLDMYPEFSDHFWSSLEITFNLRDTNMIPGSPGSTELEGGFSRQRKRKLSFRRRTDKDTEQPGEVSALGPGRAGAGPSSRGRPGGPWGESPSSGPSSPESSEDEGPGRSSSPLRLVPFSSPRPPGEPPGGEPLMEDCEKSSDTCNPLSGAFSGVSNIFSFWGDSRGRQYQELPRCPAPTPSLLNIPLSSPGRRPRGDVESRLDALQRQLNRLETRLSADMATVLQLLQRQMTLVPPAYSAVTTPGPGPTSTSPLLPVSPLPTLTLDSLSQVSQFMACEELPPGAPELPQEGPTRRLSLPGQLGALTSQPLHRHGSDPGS

SMILES: COc1ccc(NC(=S)NCCCn2cncc2C)cc1OCCN
- inhibition in vivo at 25 mg/kg [1]: 35.3%
- inhibition at 10 µM [2]: 15.3%
- Activity [3]: 100%

SMILES: Cc1cncn1CCCNC(=S)Nc1ccc(/C=C/C(=O)N2CCN(CCN)CC2)cc1
- inhibition in vivo at 25 mg/kg [1]: 22.9%
- inhibition at 10 µM [2]: 7.2%
- Activity [3]: 100%

SMILES: COc1ccc(NC(=S)NCCCn2cncc2C)cc1OCCCCN
- inhibition in vivo at 25 mg/kg [1]: 36.6%
- inhibition at 10 µM [2]: 2.8%
- Activity [3]: 100%

SMILES: COc1ccc(NC(=S)NCCCn2cncc2C)cc1OCCCC1CCNCC1
- inhibition in vivo at 25 mg/kg [1]: 5.5%
- inhibition at 10 µM [2]: 25.6%
- Activity [3]: 100%

SMILES: COc1ccc(NC(=S)NCCCn2cncc2C)cc1OCCCN
- inhibition in vivo at 25 mg/kg [1]: 12.8%
- inhibition at 10 µM [2]: 8.8%
- Activity [3]: 100%

SMILES: COc1ccc(NC(=S)NCCCn2cncc2C)cc1OCCCCC1CCNCC1
- inhibition in vivo at 25 mg/kg [1]: 14.4%
- inhibition at 10 µM [2]: 35.1%
- Activity [3]: 100%

SMILES: COc1ccc(NC(=S)NCCCn2cncc2C)cc1OCCC1CCNCC1
- inhibition in vivo at 25 mg/kg [1]: 1.8%
- inhibition at 10 µM [2]: 14.9%
- Activity [3]: 100%

SMILES: Cc1cncn1CCCNC(=S)Nc1ccc(OCC(=O)NC2CCN(CCN)CC2)cc1
- inhibition at 10 µM [2]: 19.9%
- Activity [3]: 100%
